# Laboratory results from ChEMBL document CHEMBL4513216, “Probing the Open Global Health Chemical Diversity Library for Multistage-Active Starting Points for Next-Generation Antimalarials” (ACS Infect Dis, 2020).
# Test: Toxicity liver stage against HepG2, at 10uM
# Type: cell-based
# Design: test concentration 10 uM, cell line HepG2-A16-CD81EGFP
# Details: human, HepG2-A16-CD81EGFP cells; read-out: INHIBITION
# Outline: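 Uninfected HepG2-A16-CD81EGFP cells, 3 × 10^3 per well, 1536-well, plated on prespotted compound at 10 μM final, parasite-free screening media added to match infected plates; puromycin 10 μM positive, DMSO 0.5% negative; run in parallel with 48 h PbLuc assay at 37 °C, 5% CO2; viability by CellTiter-Glo luminescence, normalized to controls.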
row,SMILES,cytotoxicity at 10 µM [%]
1,CCS(=O)(=O)N1Cc2nccn2CC(Cn2cncn2)C1 (stereo not drawn),7.21
2,N#Cc1cn(C2CC2)c(=O)n(CC(O)c2ccc(Cl)cc2)c1=O (stereo not drawn),-5.78
3,COc1cccc(OC)c1CN1CCC2(CC(Nc3ccncn3)C2)C1 (stereo not drawn),3.71
4,CCOCCC(=O)N1CCN(CC(C)O)CC1 (stereo not drawn),6.7
5,Cn1cccc1C(=O)N1C[C@H]2CN(Cc3cccs3)C[C@H]2C1,2.02
6,CN(C)CCC(Nc1nc(N)nc2c1CCNCC2)c1ccccc1 (stereo not drawn),-4.32
7,COc1ccc(CC(=O)N(C)c2cccnc2N(C)C)c(Cl)c1,5.71
8,COCc1cncc2c1CCN(C(=O)c1ccoc1C)C2,-81.1
9,Cn1cc2c(n1)C(CNC1CCOCC1)OCC2 (stereo not drawn),9.31
10,O=C(c1cscn1)N1CC[C@@H]2[C@@H]1CCN2CC1CCOC1 (stereo partly drawn),-2.36
11,N#Cc1ccc(C(=O)N2CCn3cc(CN4CCCCC4)nc3C2)cc1,-84.7
12,CSc1ccc(NC(=O)Cn2cc(N)cn2)cc1,0.14
13,COc1ccc(CN(C)CC(O)COCc2ccccc2Cl)c(OC)c1 (stereo not drawn),18.8
14,CN(C)C(=O)CN1C[C@H]2CCN(C(=O)c3ccncc3)CC[C@H]2S1(=O)=O,-1.55
15,CCC(CC)(CCCNC(=O)c1c(C)noc1C)C1OCCO1,1.98
16,COc1ccc(-c2nc(CCNc3nnc(C)c(C)c3C#N)co2)cc1,-17.2
17,COCCCNC(=O)CCn1ncc2c(Cl)cccc21,7.72
18,Cc1nc(C2CCN(C(=O)CO)CC2)cc(N2CCOCC2)n1,-12.2
19,CNS(=O)(=O)CC1CCCN1c1ccc(Cl)cn1 (stereo not drawn),7.6
20,COC(=O)CNC(=O)c1nc(Br)sc1C(C)C,-172
21,COc1ccc2cc(-c3n[nH]cc3CN3CCSCC3)ccc2c1,2.22

row,SMILES,cytotoxicity at 10 µM [%]
1,CC1(C)CNC(=O)c2nc(CCN3CCOCC3)[nH]c2C1,-10.7
2,CCCN1C[C@@H]2CC[C@H]1CN(Cc1ccc(Cn3cccn3)cc1)C2,-4.87
3,CCCN1CCN(C(=O)c2cnc(C)nc2)[C@H]2CS(=O)(=O)C[C@H]21,0.0652
4,CC1CCN(CCNC(=O)C2CCN(S(N)(=O)=O)CC2)CC1,17.9
5,O=C(NCC1CC1)[C@H]1C[C@H]2CN(S(=O)(=O)Cc3ccccc3)C[C@@H]1O2,7.56
6,Cc1cc(C)n(C2CCCN(C(=O)CCc3nccs3)C2)n1 (stereo not drawn),-28.1
7,CCCn1c(C)c(CC(=O)N(C)CCOC)c2c1CC(C)(C)CC2=O,-16.6
8,O=C(c1ccncc1)N1CCOC2(CCCN(c3nncs3)C2)C1 (stereo not drawn),-98
9,Cc1ccc(CN2CCc3ncnc(OC(C)C)c3CC2)s1,22.8
10,CCn1cc(NC(=O)NCCc2ccc3c(c2)OCCO3)cn1,-7.72
11,Cc1cnc(N2CCN(C)CC2)nc1-c1ccnn1C,6.3
12,O=C(CSc1nnc2n1N=CN(c1ccccc1)C2)c1ccccc1,9.11
13,CN(C)C(=O)N1CC2(CCN(CC3CC3)CC2)c2cc(F)ccc21,-1.54
14,Cc1cnc(C)c(N2CCC(Cc3ccccc3Cl)(C(=O)O)CC2)n1,3.4
15,CCc1noc(C(C)N2CCC(C)CC2)n1 (stereo not drawn),-7.6
16,CC[C@H]1CN(C(=O)c2ccc(-n3cnnc3)nc2)CC[C@@]1(C)O,-11.9
17,CC1c2ccsc2CCN1Cc1cc2c(cc1O)OCO2 (stereo not drawn),11.7
18,c1coc(-c2nc(CNCCn3cccn3)cs2)c1,-13.8
19,COC(=O)c1ccc(N2CCN(Cc3csc(C)n3)CC2)nn1,-1.7
20,Cc1nn(C)c(C)c1C1CCCN1CC(=O)N(C)c1nccs1 (stereo not drawn),-1.32
21,CCn1cc(C(=O)NCc2cccnc2N(C)Cc2ccccc2)cn1,1.18

row,SMILES,cytotoxicity at 10 µM [%]
1,CC1CCCN1C1CCN(C(=O)c2cccc(F)c2)CC1 (stereo not drawn),5.93
2,CC[C@@H](CO)NC(=O)c1coc(COc2ccc(OC)cc2)n1,15
3,O=C(Nc1cccnc1)C1=NN(c2ccccc2)C(=O)CN1,-7.12
4,CCNc1ncc(C)c(-c2cnn(C)c2)n1,-3.73
5,Cc1ccc2c(c1C)OCC2NCc1ccc(C#N)cc1 (stereo not drawn),25.8
6,COCc1ncc(-c2nccn2CCn2cnnc2)cn1,4.6
7,COc1ncccc1CN1C[C@@H]2COC[C@]2(COc2ccccn2)C1,-3.87
8,CCCOc1cc(CNC(=O)Nc2ccccn2)ccn1,-2.25
9,Cc1[nH]c(=O)[nH]c(=O)c1CN1CCCC(CCc2ccccc2F)C1 (stereo not drawn),-4.19
10,CC(C)(N)C(=O)N1CCCC1c1cncc(Oc2ccc(F)cc2)n1 (stereo not drawn),1.11
11,Cc1cc(CN2CCN(C(=O)NC(C)c3ccc(C)o3)CC2)on1 (stereo not drawn),-8.72
12,Clc1ccc2cccnc2c1CNC1CCc2ncnn2C1 (stereo not drawn),-6.53
13,COc1ccc(CN)c(OC(F)F)c1,-41.7
14,CC(C)NC(=O)c1ccc2c(c1)C1(CCN(C(C)C)CC1)C(=O)N2,-7.47
15,O=C(NCCCn1nc2ccccn2c1=O)NCC(C1CC1)C1CC1,6.01
16,Cc1nn(C)c(C)c1CN(C)C1CCN(c2ncnc3[nH]cnc23)CC1,-76.7
17,CSc1ncnc(NCc2ccco2)c1C#N,0.0868
18,c1ccc(C2CN(c3ncnc4[nH]cnc34)CCO2)cc1 (stereo not drawn),9.42
19,O=C(NCC1CCCO1)c1cc(Sc2ncccn2)ccn1 (stereo not drawn),-17.2
20,Cn1ccnc1CN1CCC(Cn2cc(-c3ccncc3)nn2)CC1,-4.5
21,CN(C)S(=O)(=O)c1csc(C(=O)N2CCC(C(N)=O)CC2)c1,-46.5

row,SMILES,cytotoxicity at 10 µM [%]
1,CCn1cc(CN(C)S(=O)(=O)c2ccc(NC(C)=O)cc2)cn1,9.22
2,O=C(CN1CCN(CC2CCOc3ccccc3C2)CC1)N1CCCC1 (stereo not drawn),-4.02
3,Cc1cnn(CC2CCCCN2Cc2nc(C)c3ccccc3n2)c1 (stereo not drawn),-8.54
4,COc1c(CNC2CCSc3ccc(F)cc32)c(C)nn1C (stereo not drawn),32.8
5,c1ccc(CCn2cc(-c3nc(CN4CCOCC4)no3)nn2)cc1,1.85
6,CSc1ncc(C(=O)N2C[C@@H]3CC[C@H]2CN(Cc2ccccc2)C3)cn1,-7.49
7,CC(=O)c1c(C)nn(S(=O)(=O)c2ccc(F)cc2)c1C,3.25
8,CN(Cc1c(Cl)ccc2cccnc12)CC(C)(CO)CO,7.6
9,CCc1cnc(N)nc1N1CCCC2(CCOCC2)C1,-135
10,Cc1cnc(N2C[C@@H]3CN(Cc4ccco4)CCC[C@]3(C(=O)O)C2)nc1,7.25
11,CCS(=O)(=O)N1CCCn2nnc(Cn3cccc3)c2C1,9.77
12,CS(=O)(=O)CCSc1nnc(Cc2ccccc2F)o1,0.313
13,Cc1cc(C)n(-c2ccc(CNCc3cccc(C#N)c3)cn2)n1,-10.2
14,COCCCn1cnnc1CNc1cc(C)nc2ccnn12,-7.79
15,CCCc1cc(=O)[nH]c2nnc(SCC(=O)NCCc3ccccc3)n12,14.2
16,Cc1ccccc1NS(=O)(=O)c1cc2c(c(C(=O)O)c1)OCCO2,-11.7
17,O=C(c1ccc(Cl)c(Cl)c1)N1CCCCC1C1OCCO1 (stereo not drawn),9.25
18,COc1cc2[nH]c(=O)c(CN3CCCC(CO)C3)cc2c(OC)c1OC (stereo not drawn),-11.7
19,Cc1nc(C(C)NC(=O)c2cn(CCC3CCCCC3)nn2)n[nH]1 (stereo not drawn),9.21
20,Cn1cc(CNCC2(O)CCCCC2)c(-c2cccnc2)n1,14.9
